Calls of active or inactive are those of the source. The rule behind the calls is not given here.
Tests used:
[1] = molecular target: T1, Lysosomal alpha-mannosidase (Homo sapiens) (UniProt O00754); experiment: Inhibition of human lysosomal alpha-mannosidase assessed as formation of 4-methylumbelliferone from 4-methylumbelliferyl […] up to 200 uM in presence of beta-cyclodextrin by luminescence spectrophotometry
T1 sequence (whole entry): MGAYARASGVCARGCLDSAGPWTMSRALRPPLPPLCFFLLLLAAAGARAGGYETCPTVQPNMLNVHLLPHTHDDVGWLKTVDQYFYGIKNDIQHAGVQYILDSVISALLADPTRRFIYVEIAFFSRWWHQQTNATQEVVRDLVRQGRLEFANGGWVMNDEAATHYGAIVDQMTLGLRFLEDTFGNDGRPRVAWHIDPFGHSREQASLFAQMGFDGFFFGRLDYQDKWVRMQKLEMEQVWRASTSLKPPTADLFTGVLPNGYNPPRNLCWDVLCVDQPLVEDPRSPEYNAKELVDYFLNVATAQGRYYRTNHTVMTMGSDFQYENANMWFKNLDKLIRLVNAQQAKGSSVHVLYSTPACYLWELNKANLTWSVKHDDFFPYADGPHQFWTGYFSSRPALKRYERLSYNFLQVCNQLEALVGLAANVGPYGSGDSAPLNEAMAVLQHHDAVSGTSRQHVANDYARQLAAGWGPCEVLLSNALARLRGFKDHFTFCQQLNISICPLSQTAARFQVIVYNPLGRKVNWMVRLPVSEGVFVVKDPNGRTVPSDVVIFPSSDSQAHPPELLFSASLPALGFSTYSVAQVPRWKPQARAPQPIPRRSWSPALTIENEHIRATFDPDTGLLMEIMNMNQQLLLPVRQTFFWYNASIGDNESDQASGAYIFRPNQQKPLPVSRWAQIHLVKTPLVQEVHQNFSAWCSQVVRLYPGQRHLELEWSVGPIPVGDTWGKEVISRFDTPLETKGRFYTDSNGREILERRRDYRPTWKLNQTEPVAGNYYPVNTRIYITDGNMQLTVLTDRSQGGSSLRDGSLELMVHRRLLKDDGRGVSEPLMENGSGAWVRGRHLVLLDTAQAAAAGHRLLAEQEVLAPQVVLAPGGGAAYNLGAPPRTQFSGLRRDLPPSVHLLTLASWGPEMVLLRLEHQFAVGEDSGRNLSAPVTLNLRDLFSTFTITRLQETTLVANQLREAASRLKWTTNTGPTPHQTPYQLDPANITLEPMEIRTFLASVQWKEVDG
Outline: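 Cells were scraped into ice-cold water (10⁶ cells/mL), sonicated and centrifuged, and protein was quantified. Lysate in 0.1% Triton X-100 was incubated at 37 °C with the matching 4-MU-conjugated glycoside in 0.1 M citrate, pH 4.5, with increasing chaperone or βCD-complex concentrations up to 200 μM. Reactions were stopped with glycine-NaOH, pH 10.7, and read at ex 340/em 460 nm.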

Fibroblast [2] = experiment: Cytotoxicity against human fibroblasts assessed as cell death at 3 to 100 uM after 24 hrs in presence of beta-cyclodextrin by lactate dehydrogenase assay; format: cell-based
Outline: (§1)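 Normal human fibroblasts were plated at 15,000 cells per 35 mm dish and incubated overnight. Medium with or without compound was then applied for 24 h. Cytotoxicity was measured by lactate dehydrogenase release in the collected supernatant. Cells were mycoplasma-tested beforehand.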

[3] = molecular target: Beta-glucosidase (Prunus dulcis); experiment: Inhibition of almond beta-glucosidase using beta-D-glycopyranoside after 10 to 30 mins by spectrophotometry
Saccharomyces cerevisiae = experiment: Inhibition of yeast alpha-glucosidase up to 1 mM using beta-D-glycopyranoside after 10 to 30 mins by spectrophotometry
Outline: (§2)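 Commercial glycosidases were assayed with o-nitrophenyl (E. coli β-galactosidase) or p-nitrophenyl glycoside substrate near KM. Buffer was phosphate, or phosphate-citrate for mannosidases and amyloglucosidase, at each enzyme's optimal pH. Enzyme was added last. Incubation ran 10-30 min at 37 °C (55 °C for amyloglucosidase), then was quenched with 1 M Na2CO3 and read at A405. Free compounds were tested up to 1 mM; 1:1 βCD complexes up to 2 mM.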

Aspergillus niger = experiment: Inhibition of Aspergillus niger amyloglucosidase up to 1 mM using beta-D-glycopyranoside after 10 to 30 mins by spectrophotometry; outline: as §2
Fibroblast [4] = experiment: Cytotoxicity against human fibroblasts assessed as cell viability up to 100 uM after 24 hrs by lactate dehydrogenase assay; format: cell-based; outline: as §1
Alpha-mannosidase = molecular target: T2, Alpha-mannosidase (Canavalia ensiformis, UniProt C0HJB3); experiment: Inhibition of jack bean alpha-mannosidase using beta-D-glycopyranoside after 10 to 30 mins by spectrophotometry; outline: as §2
T2 sequence (C0HJB3 whole entry): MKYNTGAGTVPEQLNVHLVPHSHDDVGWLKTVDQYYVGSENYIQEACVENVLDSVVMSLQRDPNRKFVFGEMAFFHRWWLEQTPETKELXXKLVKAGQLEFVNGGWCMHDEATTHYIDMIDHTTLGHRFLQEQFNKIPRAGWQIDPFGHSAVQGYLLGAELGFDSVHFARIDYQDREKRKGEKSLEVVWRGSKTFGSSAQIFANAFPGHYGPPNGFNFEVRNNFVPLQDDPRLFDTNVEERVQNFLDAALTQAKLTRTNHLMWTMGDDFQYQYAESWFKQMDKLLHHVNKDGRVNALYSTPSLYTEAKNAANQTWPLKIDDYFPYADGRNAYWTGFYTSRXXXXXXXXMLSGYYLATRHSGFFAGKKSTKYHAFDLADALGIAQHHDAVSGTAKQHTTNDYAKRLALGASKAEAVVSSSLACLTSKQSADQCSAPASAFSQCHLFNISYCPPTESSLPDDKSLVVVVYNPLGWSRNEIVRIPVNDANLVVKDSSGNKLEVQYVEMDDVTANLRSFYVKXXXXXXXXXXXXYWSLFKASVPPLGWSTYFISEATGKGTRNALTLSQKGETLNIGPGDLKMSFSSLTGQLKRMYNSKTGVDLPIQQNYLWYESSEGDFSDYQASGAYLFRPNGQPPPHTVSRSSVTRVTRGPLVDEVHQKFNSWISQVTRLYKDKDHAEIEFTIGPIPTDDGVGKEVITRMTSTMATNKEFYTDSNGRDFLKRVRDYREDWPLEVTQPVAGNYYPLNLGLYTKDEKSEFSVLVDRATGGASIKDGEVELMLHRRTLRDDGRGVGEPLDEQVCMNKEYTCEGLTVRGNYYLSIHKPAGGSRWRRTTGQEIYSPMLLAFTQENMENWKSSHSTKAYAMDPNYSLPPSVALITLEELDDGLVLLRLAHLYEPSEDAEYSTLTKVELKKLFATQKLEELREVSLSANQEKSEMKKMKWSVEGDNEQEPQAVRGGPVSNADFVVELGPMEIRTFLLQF

Helix pomatia = experiment: Inhibition of Helix pomatia beta-mannosidase up to 1 mM using beta-D-glycopyranoside after 10 to 30 mins by spectrophotometry; outline: as §2
Prunus dulcis = experiment: Inhibition of almond beta-glucosidase at 2 mM using beta-D-glycopyranoside after 10 to 30 mins in presence of beta-cyclodextrin by spectrophotometry; outline: as §2

| inhibition [1] | Ki [3] | inhibition (Saccharomyces cerevisiae) | inhibition (Aspergillus niger) | Ki (Alpha-mannosidase) | inhibition (Helix pomatia) | inhibition (Prunus dulcis) | SMILES | Activity (Fibroblast [2]) | Activity (Fibroblast [4]) |
| --- | --- | --- | --- | --- | --- | --- | --- | --- | --- |
| Active |  |  |  |  |  |  | O=C(CCC(F)(F)C(F)(F)C(F)(F)C(F)(F)C(F)(F)C(F)(F)F)NCCCCCCCCCNC(=S)N1[C@@H]2CO[C@H]1[C@H](O)[C@@H](O)[C@@H]2O | Non-Toxic |  |
|  | > 100 µM | inactive | inactive | > 100 µM | inactive | Active | O=C(CCC(F)(F)C(F)(F)C(F)(F)C(F)(F)F)NCCCCNC(=S)N1[C@@H]2CO[C@H]1[C@H](O)[C@@H](O)[C@@H]2O |  | Non-Toxic |
|  | > 100 µM | inactive | inactive | > 100 µM | inactive | Active | O=C(CCC(F)(F)C(F)(F)C(F)(F)C(F)(F)C(F)(F)C(F)(F)F)NCCCCNC(=S)N1[C@@H]2CO[C@H]1[C@H](O)[C@@H](O)[C@@H]2O | Non-Toxic |  |
| Active |  |  |  |  |  |  | O=C(CCC(F)(F)C(F)(F)C(F)(F)C(F)(F)F)NCCCCCCCCCNC(=S)N1[C@@H]2CO[C@H]1[C@H](O)[C@@H](O)[C@@H]2O |  | Non-Toxic |

From ChEMBL document CHEMBL4007410, “Fluorinated Chaperone-β-Cyclodextrin Formulations for β-Glucocerebrosidase Activity Enhancement in Neuronopathic Gaucher Disease” (J Med Chem, 2017)
